Reference: ChEMBL document CHEMBL3997841, “Continued optimization of the M5 NAM ML375: Discovery of VU6008667, an M5 NAM with high CNS penetration and a desired short half-life in rat for addiction studies” (Bioorg Med Chem Lett, 2017)
Converted amounts (≈) assume the structure as drawn.

Experiments:
[1] = Aqueous solubility of the compound; type: physicochemical; settings: buffer
[2] = biological target: T1, Muscarinic acetylcholine receptor M5 (Homo sapiens) (UniProt P08912); assay: Negative allosteric modulation of human M5 receptor expressed in CHO cells assessed as inhibition of acetyl choline-induced calcium mobilization at 10 uM preincubated for 150 secs followed by acetyl choline addition by Fluo-4-AM dye based fluorescence assay relative to acetyl choline; values are per cent of control
T1 sequence (whole entry): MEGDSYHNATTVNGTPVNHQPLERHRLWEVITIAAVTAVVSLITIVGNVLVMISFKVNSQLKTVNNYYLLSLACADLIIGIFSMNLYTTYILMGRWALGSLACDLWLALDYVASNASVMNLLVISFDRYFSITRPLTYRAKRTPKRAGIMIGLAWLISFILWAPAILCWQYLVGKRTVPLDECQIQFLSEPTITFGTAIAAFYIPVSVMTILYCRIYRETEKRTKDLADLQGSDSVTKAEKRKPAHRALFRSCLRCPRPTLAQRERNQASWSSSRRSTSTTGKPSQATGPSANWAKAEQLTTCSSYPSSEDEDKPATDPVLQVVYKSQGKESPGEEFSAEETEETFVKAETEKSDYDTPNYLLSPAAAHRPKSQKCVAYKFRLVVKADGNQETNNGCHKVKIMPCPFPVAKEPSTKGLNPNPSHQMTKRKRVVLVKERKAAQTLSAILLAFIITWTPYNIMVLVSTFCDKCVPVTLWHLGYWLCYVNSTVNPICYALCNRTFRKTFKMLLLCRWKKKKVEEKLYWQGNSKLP

[3] = biological target: T2, Muscarinic acetylcholine receptor M5 (Homo sapiens, UniProt P08912); assay: Negative allosteric modulation of human M5 receptor expressed in CHO cells assessed as inhibition of acetyl choline-induced calcium mobilization preincubated for 150 secs followed by acetyl choline addition by Fluo-4-AM dye based fluorescence assay; type: functional, cell-based
T2 sequence (P08912 whole entry): T1 sequence (whole entry)
Outline: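 Intracellular calcium mobilization in CHO cells stably transfected with human M5 receptor, run in the presence of an ACh EC80 concentration; values are means of at least three independent determinations, each performed in triplicate.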

[4] = Clearance in rat plasma by LC/MS/MS analysis; type: ADME
[5] = Elimination half life in rat by LC-MS/MS analysis; type: ADME; settings: in vivo, read-out: beta t1/2
[6] = (§1) Fraction unbound in human plasma at 5 uM after 4 hrs by LC-MS/MS based equilibrium dialysis method; type: ADME, cell-free
[7] = (§2) Fraction unbound in rat plasma at 5 uM after 4 hrs by LC-MS/MS based equilibrium dialysis method; type: ADME, cell-free
[8] = Selectivity ratio of IC50 for rat M5 receptor expressed in CHO cells to IC50 for human M5 receptor expressed in CHO cells; type: cell-based
[9] = test system: Brain; assay: Fraction unbound in rat brain at 1 uM after 4 hrs by LC-MS/MS based equilibrium dialysis method; type: ADME, tissue-based
[10] = Clearance in rat at 1 mg/kg, iv or 3 mg/kg, po by LC-MS/MS analysis; type: ADME, organism-based; settings: in vivo
[11] = biological target: T3, Muscarinic acetylcholine receptor M5 (Rattus norvegicus) (UniProt P08911); assay: Negative allosteric modulation of rat M5 receptor expressed in CHO cells assessed as inhibition of acetyl choline-induced calcium mobilization at 10 uM preincubated for 150 secs followed by acetyl choline addition by Fluo-4-AM dye based fluorescence assay relative to acetyl choline; values are per cent of control
T3 sequence (whole entry): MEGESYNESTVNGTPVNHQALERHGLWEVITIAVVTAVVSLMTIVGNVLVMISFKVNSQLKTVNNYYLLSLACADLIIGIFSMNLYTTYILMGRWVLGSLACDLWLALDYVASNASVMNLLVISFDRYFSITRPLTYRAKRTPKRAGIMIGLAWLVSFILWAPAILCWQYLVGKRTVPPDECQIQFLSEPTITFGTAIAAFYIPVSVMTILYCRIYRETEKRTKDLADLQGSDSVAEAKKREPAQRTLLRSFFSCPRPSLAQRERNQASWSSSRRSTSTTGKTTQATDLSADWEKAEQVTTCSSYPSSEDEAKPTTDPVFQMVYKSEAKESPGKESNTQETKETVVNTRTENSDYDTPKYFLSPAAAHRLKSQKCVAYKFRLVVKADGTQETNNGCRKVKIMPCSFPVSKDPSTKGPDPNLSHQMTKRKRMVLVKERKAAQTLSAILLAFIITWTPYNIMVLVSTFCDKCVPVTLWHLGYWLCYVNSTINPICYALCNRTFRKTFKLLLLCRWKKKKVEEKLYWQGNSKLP

[12] = biological target: T4, Muscarinic acetylcholine receptor M5 (Rattus norvegicus, UniProt P08911); assay: Negative allosteric modulation of rat M5 receptor expressed in CHO cells assessed as inhibition of acetyl choline-induced calcium mobilization preincubated for 150 secs followed by acetyl choline addition by Fluo-4-AM dye based fluorescence assay; type: functional, cell-based
T4 sequence (P08911 whole entry): T3 sequence (whole entry)
Outline: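 Calcium mobilization assay in CHO cells stably transfected with rat M5 receptor; data are means of at least three independent determinations done in triplicate.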

[13] = test system: Rattus norvegicus; assay: Oral bioavailability in rat at 3 mg/kg by LC-MS/MS analysis; type: ADME, organism-based; settings: in vivo
[14] = test system: Plasma; assay: as §1; type: ADME, cell-free; settings: 4 h, 5 µM
[15] = test system: Plasma; assay: as §2; type: ADME, cell-free; settings: 4 h, 5 µM
[16] = Volume of distribution at steady state in rat at 1 mg/kg, iv or 3 mg/kg, po by LC-MS/MS analysis; type: ADME, organism-based; settings: in vivo, read-out: Vdss

SMILES	solubility [1] [µg/mL]	residual activity [2] [%]	IC50 ([3]; read-out: IC50) [µM]	clearance [4] [mL/min/kg]	half-life [5] [min]	fraction unbound at 4 h, 5 µM [6]	fraction unbound at 4 h, 5 µM [7]	IC50 ([3]; read-out: pIC50 (converted)) [µM]	Fu [9]	clearance [10] [mL/min/kg]	residual activity [11] [%]	IC50 [12] [µM]	F [13] [%]	Fu [14]	Fu [15]	Vd [16] [L/kg]	Ratio IC50 [8]
O=C(c1ccc(F)c(F)c1)N1CCN2C(=O)c3ccccc3[C@@]12c1ccc(Cl)cc1	< 10	2.3	–	–	–	–	–	–	–	–	–	–	–	–	–	–	–
O=C(c1ccc(F)c(F)c1)N1CCN2C(=O)c3ccccc3[C@@]12c1ccc(N2CC3(C2)CC(F)(F)C3)cc1	–	26.2	> 10	> 70	< 30	< 0.01	< 0.01	–	–	–	–	–	–	–	–	–	–
O=C(c1ccc(F)c(F)c1)N1CCN2C(=O)c3ccccc3[C@@]12c1ccc(N2CCC[C@H]2c2cccnc2)cc1	–	6	3.5	> 70	< 30	< 0.01	< 0.01	–	–	–	–	–	–	–	–	–	–
O=C(c1ccc(F)c(F)c1)N1CCN2C(=O)c3ccccc3[C@@]12c1ccc(NC2CCC2)cc1	–	25.5	6.92	> 70	< 30	< 0.01	< 0.01	6.76	–	–	–	–	–	–	–	–	–
Cc1cc([C@@]23c4ccccc4C(=O)N2CCN3C(=O)c2ccc(F)c(F)c2)ccc1Cl	–	–	–	–	–	–	–	–	0.003	82	2.6	1.6	17	0.006	0.014	7.4	–
CCOC(=O)N1CCN(c2ccc([C@@]34c5ccccc5C(=O)N3CCN4C(=O)c3ccc(F)c(F)c3)cc2)CC1	–	7.5	–	> 70	< 30	< 0.01	< 0.01	–	–	–	–	–	–	–	–	–	–
CN(c1ccc([C@@]23c4ccccc4C(=O)N2CCN3C(=O)c2ccc(F)c(F)c2)cc1)C1CCC1	10000 (≈ 21.1 mM)	2.6	–	> 70	< 30	< 0.01	< 0.01	–	–	–	–	–	–	–	–	–	–
O=C(c1ccc(F)c(F)c1)N1CCN2C(=O)c3ccccc3[C@@]12c1ccc(N2CCCCC2C(F)(F)F)cc1 (some centres not stated)	–	2.6	5.7	> 70	< 30	< 0.01	< 0.01	–	–	–	–	–	–	–	–	–	–
CC1Cc2ccccc2N1c1ccc([C@@]23c4ccccc4C(=O)N2CCN3C(=O)c2ccc(F)c(F)c2)cc1 (some centres not stated)	–	27	4.55	> 70	< 30	< 0.01	< 0.01	4.47	–	–	–	–	–	–	–	–	–
O=C(c1ccc(F)c(F)c1)N1CCN2C(=O)c3ccccc3[C@@]12c1ccc(N2CCc3ccccc3C2)cc1	–	20.1	8.21	> 70	< 30	< 0.01	< 0.01	7.76	–	–	–	–	–	–	–	–	–

Continued, in another order:

solubility [1] [µg/mL]	residual activity [2] [%]	IC50 ([3]; read-out: IC50) [µM]	clearance [4] [mL/min/kg]	half-life [5] [min]	fraction unbound at 4 h, 5 µM [6]	fraction unbound at 4 h, 5 µM [7]	IC50 ([3]; read-out: pIC50 (converted)) [µM]	Fu [9]	clearance [10] [mL/min/kg]	residual activity [11] [%]	IC50 [12] [µM]	F [13] [%]	Fu [14]	Fu [15]	Vd [16] [L/kg]	SMILES	Ratio IC50 [8]
–	13.6	4.28	> 70	< 30	< 0.01	< 0.01	–	–	–	–	–	–	–	–	–	O=C(c1ccc(F)c(F)c1)N1CCN2C(=O)c3ccccc3[C@@]12c1ccc(N2CCC(F)CC2)cc1	–
10000 (≈ 19.6 mM)	3.1	1.46	> 70	< 30	< 0.01	< 0.01	–	–	–	–	–	–	–	–	–	O=C(c1ccc(F)c(F)c1)N1CCN2C(=O)c3ccccc3[C@@]12c1ccc(N2CCCC(F)(F)C2)cc1	2
–	10.5	6.04	> 70	< 30	< 0.01	< 0.01	–	–	–	–	–	–	–	–	–	O=C(c1ccc(F)c(F)c1)N1CCN2C(=O)c3ccccc3[C@@]12c1ccc(N2CCCCC2)cc1	–
10000 (≈ 19.6 mM)	3.1	1.82	> 70	< 30	< 0.01	< 0.01	–	–	–	–	–	–	–	–	–	O=C(c1ccc(F)c(F)c1)N1CCN2C(=O)c3ccccc3[C@@]12c1ccc(N2CCC(F)(F)CC2)cc1	2
–	3.6	–	> 70	< 30	< 0.01	< 0.01	–	–	–	–	–	–	–	–	–	CC1CCCN(c2ccc([C@@]34c5ccccc5C(=O)N3CCN4C(=O)c3ccc(F)c(F)c3)cc2)C1 (some centres not stated)	–
–	6.9	6.36	> 70	< 30	< 0.01	< 0.01	–	–	–	–	–	–	–	–	–	O=C(c1ccc(F)c(F)c1)N1CCN2C(=O)c3ccccc3[C@@]12c1ccc(N2CCCC(F)C2)cc1 (some centres not stated)	–
–	3.3	3.09	> 70	< 30	< 0.01	< 0.01	3.02	–	–	–	–	–	–	–	–	O=C(c1ccc(F)c(F)c1)N1CCN2C(=O)c3ccccc3[C@@]12c1ccc(N2CC[C@@H](F)C2)cc1	–
–	3.2	3.42	> 70	< 30	< 0.01	< 0.01	–	–	–	–	–	–	–	–	–	O=C(c1ccc(F)c(F)c1)N1CCN2C(=O)c3ccccc3[C@@]12c1ccc(N2CCC(C(F)(F)F)CC2)cc1	–
–	26.3	–	> 70	< 30	< 0.01	< 0.01	–	–	–	–	–	–	–	–	–	N#CC1CCCN(c2ccc([C@@]34c5ccccc5C(=O)N3CCN4C(=O)c3ccc(F)c(F)c3)cc2)C1 (some centres not stated)	–
